Data published in ChEMBL document CHEMBL4622950, “The synthesis and antituberculosis activity of 5-alkynyl uracil derivatives” (Bioorg Med Chem Lett, 2020).
≈ marks a conversion by molar mass, not a printed value.

Legend:
[1] = test system: Mycobacterium tuberculosis; assay: Antitubercular activity against Mycobacterium tuberculosis H37Ra assessed as bacterial growth inhibition by MABA; type: functional
In short: (§1)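 Whole-cell growth inhibition of Mycobacterium bovis and M. tuberculosis H37Ra, read quantitatively by Microplate Alamar Blue Assay (alamar blue reagent). Compounds were tested across 1 to 100 µg/ml. Activity was expressed as MIC50 (µg/ml) from this concentration series.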

[2] = test system: Mycobacterium tuberculosis; assay: Antitubercular activity against Mycobacterium tuberculosis H37Ra assessed as bacterial growth inhibition at 5 ug/ml by MABA relative to control; type: functional; conditions: read-out: GI
[3] = test system: Mycobacterium tuberculosis; assay: Antitubercular activity against Mycobacterium tuberculosis H37Ra assessed as bacterial growth inhibition at 10 ug/ml by MABA relative to control; type: functional; conditions: read-out: GI
[4] = Cytotoxicity against African green monkey Vero cells assessed as reduction in cell viability by MTT assay; type: cell-based; conditions: chlorocebus sabaeus
In short: (§2)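 Viability read by the standard formazan (MTT) method. CC50 is the concentration giving a 50% decrease in cell viability, reported in µM as CC50±SD.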

[5] = Cytotoxicity against human A549 cells assessed as reduction in cell viability by MTT assay; type: cell-based; in short: as §2
[6] = test system: Mycobacterium tuberculosis; assay: Antitubercular activity against Mycobacterium tuberculosis H37Ra assessed as bacterial growth inhibition by MABA relative to control; type: functional; in short: as §1
[7] = Cytotoxicity against human MRC5 cells assessed as reduction in cell viability by MTT assay; type: cell-based; in short: as §2
[8] = test system: Mycobacterium tuberculosis; assay: Antitubercular activity against Mycobacterium tuberculosis H37Ra assessed as bacterial growth inhibition at 1 to 5 ug/ml by MABA relative to control; type: functional
[9] = test system: Mycobacterium tuberculosis; assay: Antitubercular activity against Mycobacterium tuberculosis H37Ra assessed as bacterial growth inhibition at 50 ug/ml by MABA relative to control; type: functional; conditions: read-out: GI
[10] = test system: Mycobacterium tuberculosis; assay: Antitubercular activity against Mycobacterium tuberculosis H37Ra assessed as bacterial growth inhibition at 25 ug/ml by MABA relative to control; type: functional; conditions: read-out: GI
[11] = test system: Mycobacterium tuberculosis; assay: Antitubercular activity against Mycobacterium tuberculosis H37Ra assessed as bacterial growth inhibition at 50 to 100 ug/ml by MABA relative to control; type: functional
[12] = test system: Mycobacterium tuberculosis; assay: Antitubercular activity against Mycobacterium tuberculosis H37Ra assessed as bacterial growth inhibition at 1 ug/ml by MABA relative to control; type: functional; conditions: read-out: GI
[13] = test system: Mycobacterium tuberculosis; assay: Antitubercular activity against Mycobacterium tuberculosis H37Ra assessed as bacterial growth inhibition at 100 ug/ml by MABA relative to control; type: functional; conditions: read-out: GI

| Compound | MIC50 [1] | inhibition of growth at 5 µg/mL [2] | inhibition of growth at 10 µg/mL [3] | CC50 [4] | CC50 [5] | growth inhibition (GI) [6] | CC50 [7] | growth inhibition (GI) [8] | inhibition of growth at 50 µg/mL [9] | inhibition of growth at 25 µg/mL [10] | growth inhibition (GI) [11] | inhibition of growth at 1 µg/mL [12] | inhibition of growth at 100 µg/mL [13] |
| --- | --- | --- | --- | --- | --- | --- | --- | --- | --- | --- | --- | --- | --- |
| N[C@@H]1CONC1=O [CYCLOSERINE] | 5.2 µg/mL (≈ 50.9 µM) | 50% | 67% | – | – | – | – | – | – | – | – | – | – |
| CC#Cc1c[nH]c(=O)[nH]c1=O | – | – | – | 262 µM | 256 µM | 0% | 117 µM | – | – | – | – | – | – |
| O=c1[nH]c(=O)n([C@@H]2O[C@H](CO)[C@@H](O)[C@H]2O)cc1C#CC1CCCCC1 | 18.9 µg/mL (≈ 53.9 µM) | – | – | 148 µM | 127 µM | – | 36.8 µM | 10% | 70% | 55% | – | – | – |
| O=c1[nH]cc(C#Cc2ccccc2)c(=O)[nH]1 | 18.2 µg/mL (≈ 85.8 µM) | – | – | 254 µM | 248 µM | – | 75.1 µM | – | – | – | 90% | – | – |
| NNC(=O)c1ccncc1 [ISONIAZID] | 0.8 µg/mL (≈ 5.83 µM) | – | – | – | – | – | – | – | – | – | – | 100% | – |
| O=c1[nH]c(=O)n([C@@H]2O[C@H](CO)[C@@H](O)[C@H]2O)cc1C#Cc1ccccc1 | 3.2 µg/mL (≈ 9.29 µM) | – | 70% | 78.4 µM | 42.5 µM | – | 1.2 µM | 50% | – | – | 90% | – | – |
| O=c1[nH]c(=O)n([C@@H]2O[C@H](CO)[C@@H](O)[C@H]2O)cc1C#CC(O)c1ccccc1 (stereo not given in full) | 1.1 µg/mL (≈ 2.94 µM) | – | – | 65.4 µM | 34.2 µM | – | 0.9 µM | 100% | – | – | – | – | – |
| CCCCC#Cc1c[nH]c(=O)[nH]c1=O | – | – | – | 253 µM | 250 µM | 0% | 113 µM | – | – | – | – | – | – |
| C[Si](C)(C)C#Cc1c[nH]c(=O)[nH]c1=O | 100 µg/mL (≈ 480 µM) | – | – | 270 µM | 268 µM | – | 124 µM | – | – | – | – | – | 50% |
| O=c1[nH]c(=O)n([C@@H]2O[C@H](CO)[C@@H](O)[C@H]2O)cc1C#CC1CC1 | – | – | 70% | 133 µM | 115 µM | – | 24.2 µM | 50% | – | – | – | – | 90% |
| CO[C@H]1/C=C/O[C@@]2(C)Oc3c(C)c(O)c4c(O)c(c(/C=N/N5CCN(C)CC5)c(O)c4c3C2=O)NC(=O)/C(C)=C\C=C\[C@H](C)[C@H](O)[C@@H](C)[C@@H](O)[C@@H](C)[C@H](OC(C)=O)[C@@H]1C [RIFAMPIN] | 0.7 µg/mL (≈ 0.851 µM) | – | – | – | – | – | – | – | – | – | – | 100% | – |
| CCCCCCC#Cc1c[nH]c(=O)[nH]c1=O | – | – | – | 250 µM | 249 µM | 0% | 94.9 µM | – | – | – | – | – | – |
| CCCCC#Cc1cn([C@@H]2O[C@H](CO)[C@@H](O)[C@H]2O)c(=O)[nH]c1=O | 50 µg/mL (≈ 154 µM) | – | 10% | 103 µM | 83.2 µM | – | 11.6 µM | – | 50% | – | – | – | 90% |
| CCC#Cc1c[nH]c(=O)[nH]c1=O | – | – | – | 263 µM | 253 µM | 0% | 120 µM | – | – | – | – | – | – |
| CCCCCCC#Cc1cn([C@@H]2O[C@H](CO)[C@@H](O)[C@H]2O)c(=O)[nH]c1=O | < 50 µg/mL | – | 0% | 111 µM | 87.2 µM | – | 15.7 µM | – | – | – | – | – | 90% |
| O=c1[nH]cc(C#CC2CC2)c(=O)[nH]1 | 5.2 µg/mL (≈ 29.5 µM) | – | – | 252 µM | 251 µM | – | 101 µM | – | 70% | – | – | – | 90% |
| O=c1[nH]cc(C#CC(O)c2ccccc2)c(=O)[nH]1 (stereo not given) | 2.9 µg/mL (≈ 12 µM) | – | 75% | 242 µM | 237 µM | – | 38.4 µM | 50% | – | – | 90% | – | – |
| O=c1[nH]cc(C#CC2CCCCC2)c(=O)[nH]1 | 2.8 µg/mL (≈ 12.8 µM) | – | – | 247 µM | 245 µM | – | 62.8 µM | 50% | – | – | – | – | 90% |
